Experimental findings from ChEMBL document CHEMBL3739330, “Phenolic group on A-ring is key for dracoflavan B as a selective noncompetitive inhibitor of α-amylase” (Bioorg Med Chem, 2015) are described below.

Test [1] deals with T1, Pancreatic alpha-amylase (Sus scrofa) (UniProt P00690).
T1 sequence (whole entry): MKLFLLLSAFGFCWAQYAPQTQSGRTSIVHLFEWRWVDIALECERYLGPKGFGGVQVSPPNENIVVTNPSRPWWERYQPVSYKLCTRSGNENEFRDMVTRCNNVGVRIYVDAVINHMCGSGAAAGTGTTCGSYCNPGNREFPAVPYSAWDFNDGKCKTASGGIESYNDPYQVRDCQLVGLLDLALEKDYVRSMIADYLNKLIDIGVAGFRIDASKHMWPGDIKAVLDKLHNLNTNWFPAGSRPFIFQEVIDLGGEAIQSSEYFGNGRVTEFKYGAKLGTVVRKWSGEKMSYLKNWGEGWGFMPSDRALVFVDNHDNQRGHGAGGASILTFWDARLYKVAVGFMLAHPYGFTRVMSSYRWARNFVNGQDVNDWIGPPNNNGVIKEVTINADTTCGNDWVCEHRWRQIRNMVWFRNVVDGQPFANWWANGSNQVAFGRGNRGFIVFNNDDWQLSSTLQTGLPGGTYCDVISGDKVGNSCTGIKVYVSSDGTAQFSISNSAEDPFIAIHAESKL
Kind of test: Inhibition of porcine pancreatic alpha-amylase assessed as starch digestion up to 370 uM up to 120 mins by turbidity assay.

For test [2], the species on record is Rattus norvegicus. Put plainly: Inhibition of rat intestine alpha-glucosidase assessed as starch digestion up to 370 uM up to 120 mins by turbidity assay.
The species entered for test [3] is Rattus norvegicus. Kind of test: Inhibition of rat intestine alpha-glucosidase assessed as starch digestion by turbidity assay.
The target in test [4] is T2, Pancreatic alpha-amylase (Sus scrofa, UniProt P00690).
T2 sequence (P00690 whole entry): T1 sequence (whole entry)
Put plainly: Inhibition of porcine pancreatic alpha-amylase assessed as starch digestion up to 120 mins by turbidity assay.

The subject of test [5] is Aspergillus oryzae. Put plainly: Inhibition of Aspergillus oryzae alpha-amylase.
Test [6] deals with Alpha-amylase (Bacillus subtilis (strain 168), UniProt P00691). Put plainly: Inhibition of Bacillus subtilis alpha-amylase.
The target of test [7] is T2, Pancreatic alpha-amylase. Put plainly: Non-competitive inhibition of porcine pancreatic alpha-amylase by Lineweaver-Burk plot analysis. In a few lines: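 Corn starch substrate 0.25–1 mg/mL, inhibitor at 11, 18 and 22 µM. Inhibitor (dissolved in methanol, diluted in 0.1 M sodium phosphate pH 6.9) preincubated with starch at 37 °C for 15 min. Enzyme then added and reaction stopped at 5 min with DNSA reagent. Boiled 5 min and absorbance read at 540 nm. Initial velocity taken from reducing sugar released. Mode assigned by Michaelis–Menten and Lineweaver–Burk analysis, with a buffer-only control.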

Active and inactive are the calls of the source. The rule behind the calls is not given here.

Chain of Alpha-amylase (P00691 whole entry): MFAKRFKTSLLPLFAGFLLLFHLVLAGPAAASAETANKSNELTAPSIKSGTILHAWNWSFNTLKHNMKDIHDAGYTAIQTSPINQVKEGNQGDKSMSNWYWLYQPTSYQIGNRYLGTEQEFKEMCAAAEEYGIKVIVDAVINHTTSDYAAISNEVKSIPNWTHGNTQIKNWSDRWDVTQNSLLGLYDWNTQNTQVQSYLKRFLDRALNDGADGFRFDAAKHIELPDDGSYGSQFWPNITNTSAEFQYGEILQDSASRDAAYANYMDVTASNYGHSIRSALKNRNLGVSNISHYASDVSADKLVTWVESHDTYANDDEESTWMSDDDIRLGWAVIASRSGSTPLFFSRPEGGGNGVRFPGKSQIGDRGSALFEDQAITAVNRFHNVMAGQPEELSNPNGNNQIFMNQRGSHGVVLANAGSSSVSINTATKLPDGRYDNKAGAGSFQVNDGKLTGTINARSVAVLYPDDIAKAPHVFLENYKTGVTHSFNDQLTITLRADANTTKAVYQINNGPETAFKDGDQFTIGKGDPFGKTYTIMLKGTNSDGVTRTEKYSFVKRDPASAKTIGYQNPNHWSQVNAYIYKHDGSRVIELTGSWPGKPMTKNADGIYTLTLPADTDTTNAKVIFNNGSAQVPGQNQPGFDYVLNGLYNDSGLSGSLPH

For the molecule `COc1cc2c(c3c1CC[C@@H](c1ccccc1)O3)[C@H]1c3c(cc(O)c(C)c3OC)O[C@@](c3ccccc3)(O2)[C@@H]1O` (mixture of isomers), the inhibition entry in test [1] was “Active”. Further, in test [2], the inhibition entry was “inactive”.

For `C[C@@H]1O[C@@H](O[C@@H]2[C@@H](O)[C@H](O)[C@H](O[C@H]3[C@H](O)[C@@H](O)C(O)O[C@@H]3CO)O[C@H]2CO)[C@@H](O)[C@H](O)[C@H]1N[C@H]1C=C(CO)[C@@H](O)[C@H](O)[C@H]1O` (some centres undefined), the inhibition entry in test [3] is “Active”.

With `COc1cc2c(c3c1CC[C@@H](c1ccccc1)O3)[C@H]1c3c(cc(OS(=O)(=O)O)c(C)c3OC)O[C@@](c3ccccc3)(O2)[C@@H]1O`, the inhibition entry in test [1] was “inactive”.

Turning to `COc1cc2c(c3c1CC[C@@H](c1ccccc1)O3)[C@H]1c3c(cc(OC(=O)c4ccccc4)c(C)c3OC)O[C@@](c3ccccc3)(O2)[C@@H]1O`, in test [1], the inhibition entry is “inactive”.

With `COc1cc2c(c3c1CC[C@@H](c1ccccc1)O3)[C@H]1c3c(cc(OC(=O)c4cc(OC(C)=O)c(OC(C)=O)c(OC(C)=O)c4)c(C)c3OC)O[C@@](c3ccccc3)(O2)[C@@H]1O`, in test [1], the inhibition result was “inactive”.

As for `COc1cc2c(c3c1CC[C@@H](c1ccccc1)O3)[C@H]1c3c(cc(OC(=O)c4cc(O)c(O)c(O)c4)c(C)c3OC)O[C@@](c3ccccc3)(O2)[C@@H]1O`, the IC50 (commonly the midpoint of a concentration-inhibition curve) in test [4] is 12 µM.

Regarding `COc1cc2c(c3c1CC[C@@H](c1ccccc1)O3)[C@H]1c3c(cc(OC(C)=O)c(C)c3OC)O[C@@](c3ccccc3)(O2)[C@@H]1O`, the inhibition result in test [1] was “inactive”.

Turning to `COc1cc2c(c3c1CC[C@@H](c1ccccc1)O3)[C@@H]1c3c(cc(O)c(C)c3OC)O[C@](c3ccccc3)(O2)[C@H]1O`, the inhibition result in test [5] is “inactive”. Besides, the figures for the IC50 in test [6] and in test [4] were 42 µM and 27 µM, respectively. The Ki (usually the equilibrium dissociation constant of an inhibitor or competing ligand from its target) in test [7] came out at 11.7 µM.

For the molecule `COc1cc2c(c3c1CC[C@@H](c1ccccc1)O3)[C@H]1c3c(cc(O)c(C)c3OC)O[C@@](c3ccccc3)(O2)[C@@H]1O`, the IC50 in test [4] stood at 23 µM.

As for `Oc1cc(O)c2c(c1)O[C@@]1(c3ccc(O)c(O)c3)Oc3cc(O)c4c(c3[C@@H]2[C@H]1O)O[C@H](c1ccc(O)c(O)c1)[C@H](O)C4`, the inhibition result in test [1] is “inactive”.
